Results on eight compounds are retold here after article PMC7771250 (ACS Infectious Diseases, 2020).

Data set [1] has as its system Vero E6 cells. The settings on record: for cell toxicity in the CPE counter assay: Vero E6, up to 30.0 μM; for CC50: read-out: CPE CC50, uninfected Vero E6, 72 h; for cytotoxicity (reduction of cell viability): at 30.0 μM.
Data set [2] relates to LC3B. In words: LC3B immunostaining autophagy assay, average of four cell lines. The conditions noted are these: for EC50: 16 h, read-out: autophagy EC50. It is filed as cell-based.
For data set [3] the following is noted: cited from earlier work; for T1/2: 85 (chloroquine).
Data set [4] concerns SARS-CoV-2. The conditions noted are these: similar CPE assay with SARS-CoV-2 in Vero E6 cells; cited from earlier work.
In data set [5] the test system is SARS-CoV-2 spike pseudotyped particle (PP). Put plainly: microbe, parasite or virus in culture. Type of data set: cell-based. The conditions noted are these: Severe acute respiratory syndrome coronavirus 2, HEK-293T, 48 h, read-out: PP EC50.
The subject of data set [6] is SARS-CoV-2. In words: microbe, parasite or virus in culture. Type of data set: cell-based, SARS CoV-2 (USA_WA1/2020). The conditions noted are these: Severe acute respiratory syndrome coronavirus 2, Vero C1008, 72 h, read-out: CPE EC50, Vero E6, 72 h; table: mean ± confidence interval.
The next data set in a line: in vitro. The conditions noted are these: human.
In data set [7] the test system is Vero E6 cells. The settings on record: Vero E6, OpenData Portal screening data, Figure S14; cited from earlier work.
Data set [8] relates to SARS-CoV-2. The settings on record: Vero E6, OpenData Portal screening data, Figure S14; cited from earlier work.
A further data set relates to acidic organelles. In words: LysoTracker Deep Red staining in Vero E6 cells. It is filed as cell-based, monkey.
Data set [9] has as its system Vero E6 cells. The settings on record: drug-repurposing screen in Vero E6 cells; cited from earlier work.
The subject of data set [10] is Vero E6 cells. Put plainly: Cell. Type of data set: cell-based, monkey.
In data set [11] the test system is LC3B. In words: LC3B immunostaining autophagy assay in Vero E6 cells. The conditions noted are these: Vero E6, about 16 h; for LC3B spot accumulation: 50 to 0.02 μM. It is filed as cell-based, monkey. The method, boiled down:
(§1)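 Cells were seeded overnight to 60% confluence and dosed at 8 points, 1:3 from 50 μM to 0.02 μM. They were fixed in ice-cold methanol for 10 min at −30 °C, blocked, and stained with rabbit anti-LC3B for 2 h at RT, AlexaFluor-647 anti-rabbit for 1 h, and Hoechst. Six fields per well were imaged. Spot count was normalized to DMSO (0%) and a reference (100%). Points with viability below 20% were excluded.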

Data set [12] relates to human bronchial epithelial cells. The settings on record: LDH release, 24 and 96 h.
Data set [13] deals with SARS-CoV-2. Type of data set: cell-based. The settings on record: EpiAirway, positive control.
Data set [14] has as its system LC3B. In words: LC3B immunostaining autophagy assay in Huh-7.5 cells. Type of data set: cell-based, human. Put shortly:
as §1

The conditions of data set [15]: cited from earlier work.

Molecules are shown by their SMILES. Where two headings read alike, the source gives them in different places.

For orientation: EC50 means the midpoint of the concentration-response curve. In the case of `CCN(CCO)CCCC(C)Nc1ccnc2cc(Cl)ccc12` (centres unmarked) [hydroxychloroquine], in the data set with Vero E6 cells [1], the “cell toxicity in the CPE counter assay” value is listed as “no associated cell toxicity”. In addition, the CC50 in the data set on Vero E6 cells [1] was over 30 µM; in “in vitro”, 16.7 ± 20.3 µM. Further, the EC50 is 6.55 ± 6.67 µM in the data set on LC3B [2], 9.21 µM with SARS-CoV-2 [4], 2.19 ± 0.07 µM in data set [5] and 4.47 µM in the data set on SARS-CoV-2 [6]. Besides, in [3] (86 (hydroxychloroquine)), the T1/2 was about 40 days. For the same compound, the “absorption” value in data set [3] (ref 82 (clomipramine), 86 (hydroxychloroquine)) was “rapid and complete absorption”.
Turning to `CO/C1=C\C(C)=C\[C@@H](C)[C@@H](O)[C@@H](C)C/C(C)=C/C=C/[C@H](OC)[C@@H]([C@@H](C)[C@@H](O)[C@H](C)[C@@]2(O)C[C@@H](O)[C@H](C)[C@@H](C(C)C)O2)OC1=O` [Bafilomycin A1], the “cytotoxicity” value in the data set with Vero E6 cells [7] is “highly cytotoxic”. Further, the “SARS-CoV-2 CPE inhibition” value in the data set with SARS-CoV-2 [8] is recorded as “able to block SARS-CoV-2 CPE at nontoxic nanomolar concentrations”.
In the case of `CN(C)CCCN1c2ccccc2CCc2ccc(Cl)cc21` [clomipramine], in the data set on Vero E6 cells [1] (Vero E6), the “cytotoxicity (reduction of cell viability)” value is listed as “less than 20%”. Moreover, the CC50 was over 30 µM with Vero E6 cells [1], over 30 µM with Vero E6 cells [9] and 18.6 ± 0.29 µM in the data set “in vitro”. Moreover, the “LC3B increase across the cell lines” value in the data set with LC3B [2] (Vero E6, HeLa, HEK293T, Huh-7.5) is recorded as “effective in increasing LC3B in all cell lines except for Vero E6”. For the same compound, the “Vd” value in data set [3] was “high Vd”. The “LysoTracker staining” value in the data set with acidic organelles was “dramatic elevations in LysoTracker relative spot intensity”. Moreover, the “cytotoxicity on the basis of nuclei counts” value with Vero E6 cells [10] (Vero E6, at 50 μM) is reported as “not cytotoxic”. Also, the “increase of LC3B spot count” value in the data set with LC3B [11] (normalized to DMSO (0%) and CQ (100%)) was found to be 40%.
For `CCN(CC)CCCC(C)Nc1ccnc2cc(Cl)ccc12` (centres unmarked) [chloroquine], in the data set on Vero E6 cells [1], the “cell toxicity in the CPE counter assay” value is given as “no associated cell toxicity”. Besides, the figures for the CC50 in the data set on Vero E6 cells [1] and in “in vitro” were over 30 µM and 12 ± 0.51 µM, respectively. The EC50 in the data set with LC3B [2] was 3.29 ± 1.86 µM; in the data set on SARS-CoV-2 [4], 42 µM; in data set [5], 1.37 ± 0.1 µM; in the data set on SARS-CoV-2 [6], 2.01 µM. Also, in data set [3] (86 (hydroxychloroquine)), the T1/2 was 30 to 60 days. Moreover, the plasma bound in [3] is 50–70%.
In the case of `CC(C)(O)CNc1ncc(-c2ccnc(Nc3ccnc(Cl)c3)n2)c(CC2CC2)n1` [VPS34-IN-1], the “cytotoxicity” value with Vero E6 cells [7] was “cytotoxicity was observed at higher concentrations”. Further, the “SARS-CoV-2 CPE inhibition” value with SARS-CoV-2 [8] is listed as “potently inhibited the SARS-CoV-2 CPE at concentrations that were not cytotoxic”.
For `CCC(CC)COC(=O)[C@H](C)N[P@](=O)(OC[C@H]1O[C@@](C#N)(c2ccc3c(N)ncnn23)[C@H](O)[C@@H]1O)Oc1ccccc1` [remdesivir], the “cell toxicity in the CPE counter assay” value with Vero E6 cells [1] was “no apparent cytotoxicity”. The “cytotoxicity in EpiAirway” value in [12] is “without any cytotoxicity”. For the same compound, the EC50 in the data set on SARS-CoV-2 [6] amounted to 7.04 µM. In addition, the “reduction of viral titers” value in the data set with SARS-CoV-2 [13] is on record as “highly effective in reducing viral titers”.
In the data set with Vero E6 cells [1] (at 15.0 to 30.0 μM, Vero E6), `OC(c1cc(C(F)(F)F)nc2c(C(F)(F)F)cccc12)C1CCCCN1` (centres unmarked) [mefloquine] yielded a cytotoxicity of 100%. The half-maximal effective concentration (EC50) with LC3B [14] (Homo sapiens, Huh7.5, read-out: autophagy EC50) was 7.3 µM; in the data set on SARS-CoV-2 [4], 7.11 µM; in data set [5] it was 8.84 ± 0.64 µM; with SARS-CoV-2 [6], 3.85 ± 0.24 µM. In addition, in the data set with LC3B [14] (Huh-7.5), the “LC3B spot counts” value is “increased LC3B spot counts even at low concentrations”. Moreover, the “LysoTracker staining” value with acidic organelles is “dramatic elevations in LysoTracker relative spot intensity”. Moreover, the CC50 is over 18.5 µM in the data set with Vero E6 cells [9] and 5.4 ± 0.01 µM in the data set “in vitro”. Further, the “cytotoxicity on the basis of nuclei counts” value with Vero E6 cells [10] (Vero E6, at 50 μM) is given as “completely toxic”. Further, the “toxicity in the LysoTracker assay” value in the data set with Vero E6 cells [10] (Vero E6, highest concentration (50 μM)) is “toxic at the highest concentration”. For the same compound, the “LC3B spot accumulation” value in the data set with LC3B [11] is given as “ineffective at inducing LC3B spot accumulation”.
For the compound `CCN(CC)CCNc1ccc(CO)c2sc3ccccc3c(=O)c12` [hycanthone], the “absorption” value in [15] (monkey) is “well-absorbed in monkey”. Also, in [15] (species not given, human data lacking), the T1/2 was 0.12 to 0.21 days. For the same compound, the “cytotoxicity (reduction of cell viability)” value with Vero E6 cells [1] (Vero E6) is listed as about 100%. The values for the EC50 (with LC3B [2]; in data set [5]; with SARS-CoV-2 [6]) were 7.35 ± 4.7 µM, 1.88 ± 0.08 µM and 5.79 ± 0.26 µM, respectively. For the same compound, the CC50 in the data set “in vitro” came to 11.7 ± 0.49 µM. Also, the cells killed result in the data set with Vero E6 cells [10] (Vero E6, at 50 μM) is “approximately 60%”. For the same compound, in the data set with LC3B [11], the “LC3B spot accumulation” value is “maximal spot counts”.
